# The source made the active and inactive calls.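 The calls were made as follows, unless noted: active = growth inhibition above 25% in both replicates, a cutoff set 3 SD above the mean; inconclusive = above 25% in only one replicate; inactive = the rest.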 Non-standard residues stand in square brackets, D forms with d. Residues, ends and D or L forms follow the SMILES beside them. ξ: configuration not given here. *: point of attachment. Cbz = O=C(OCc1ccccc1)*; ξV = CC(C)C(N)C(=O)O; OtBu = CC(C)(C)O*
# Experiment: S. cerevisiae growth inhibition in permissive medium (OD615), pilot counter-assay for S. cerevisiae lifespan shortening project, permissive growth control (AID 705)
# Details: OD615, 24 h, at 10 µM, stronger effect = higher value
# How it was run: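 System: engineered DeaD yeast; Medium: permissive raffinose/galactose medium; Compound dosing: 10 µM single dose, 0.25% DMSO; Incubation: 4 h cell pre-growth, 24 h exposure at 30 °C; Technique: OD at 615 nm; Evaluation: growth inhibition from lowered OD615 after 24 h.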
row,SMILES,growth inhibition
1,Cc1nnc(NC(=O)CSc2nnc(Cc3cccn3C)n2-c2cccc(C(F)(F)F)c2)s1,-1.29% (inactive)
2,O=S(=O)(c1cccs1)n1nnc2ccccc21,-1.66% (inactive)
3,CC(C)N(CCCNC(=O)CC1Oc2ccccc2NC1=O)Cc1ccccc1 (stereo not given),2.46% (inactive)
4,O=C(Nc1ccccc1C(=O)NC(Cc1c[nH]c2ccccc12)C(=O)O)c1ccco1 (stereo not given),-11% (inactive)
5,COCCCN(C(=O)Nc1ccc(C)c(C)c1)C(C)c1ccccn1 (stereo not given),2.01% (inactive)
6,O=C(Cn1c(=O)sc2ccccc21)Nc1ccccc1C(=O)O,-3.71% (inactive)
7,CCCCNc1cc(=O)n(C)c(=O)[nH]1,-12.2% (inactive)
8,C=CCc1cc(/C=N/n2cnnc2)cc(OCC)c1O,-10.7% (inactive)
9,O=C(c1cnc2n(c1=O)CCS2)N1CCN(C(c2ccccc2)c2ccc(Cl)cc2)CC1 (stereo not given),-9.19% (inactive)
10,COc1cccc(-c2nnc3n2N=C(C(C)(C)C)CS3)c1,-5.97% (inactive)
11,CC1=C(C(N)=O)C(c2ccccn2)n2nc(SCc3ccccc3Cl)nc2N1 (stereo not given),-4.42% (inactive)
12,Cc1nnc(SCC(=O)N2CCOCC2)n1C,-6.97% (inactive)
13,CCc1nnc(NC(=O)CCC(=O)O)s1,-7.04% (inactive)
14,O=C(Nc1cccc(F)c1)c1ccc(S(=O)(=O)N2CCOCC2)cc1,-17% (inactive)
15,O=C(NCc1ccc2c(c1)OCO2)C1CC(=O)N(CCc2ccccc2)C1 (stereo not given),0.26% (inactive)
16,COc1cc(OC)c(NC(=O)c2ccc(Br)o2)cc1Cl,-8.78% (inactive)
17,CCOc1ccc2nc(N3CCC(C(=O)Nc4nnc(CC)s4)CC3)sc2c1,-13.1% (inactive)
18,CC(C)C(NC(=O)OCc1ccccc1)C(=O)NCC(=O)OC(C)(C)C (stereo not given) (Cbz-[ξV]-Gly-OtBu),-5.84% (inactive)
19,Cc1cc(Nc2ccc(F)cc2)n2nc(C)nc2n1,-2.01% (inactive)
20,CCOc1ccc(NC(=O)CSc2nnc(Cn3c(=O)sc4ccccc43)n2C)cc1,-5.25% (inactive)

row,SMILES,growth inhibition
1,Cn1c(=O)cc(N2CCc3ccccc32)[nH]c1=O,-11.7% (inactive)
2,CC1(C)CC(=O)c2sc(NC(=O)C3CC3)nc2C1,-1.12% (inactive)
3,CCN(CC)CCN1C(=O)C2C3c4ccccc4C(c4ccccc43)C2C1=O (stereo not given),-2.27% (inactive)
4,CCCN1CCN(C(=O)C2CCN(S(=O)(=O)c3ccc4c(c3)oc(=O)n4C)CC2)CC1,-6.11% (inactive)
5,C=CCn1c(SCC(=C)C)nc2c1c(=O)[nH]c(=O)n2C,-14.8% (inactive)
6,CCC(C)NC(=O)c1ccc(CS(=O)(=O)c2ccc(OC)cc2)o1 (stereo not given),4.79% (inactive)
7,CC(=O)C(C)Oc1ccc2c3c(c(=O)oc2c1)CCCC3 (stereo not given),-6.26% (inactive)
8,C=CCOC(=O)c1[nH]c2c(c1C)C(=O)CC(c1cc(OC)c(OC)c(OC)c1)C2 (stereo not given),1.75% (inactive)
9,CCOc1nonc1C(=N)/C(C(C)=O)=C(\C)O,-12.6% (inactive)
10,Cc1ccc(Nc2nc(C3CC3)cs2)cc1,-8.21% (inactive)
11,Cc1ccccc1CN1CCNC(=O)C1CC(=O)O (stereo not given),-13.2% (inactive)
12,CCN1CCN(CCNC(=O)c2ccc(CS(=O)(=O)c3c(Cl)cccc3Cl)o2)CC1,5.83% (inactive)
13,COc1ccc(C(=O)N(Cc2nc(-c3ccc(C)cc3)no2)C(C)C)cc1OC,-12.1% (inactive)
14,COc1cc2c(cc1OC)C1=C(C#N)CC/C(=N\S(=O)(=O)c3ccccc3)N1CC2,-11.1% (inactive)
15,Nc1nc2n(n1)C(c1ccco1)CC(c1ccc(F)cc1)N2 (stereo not given),-0.245% (inactive)
16,C=CCN(c1ccccc1)S(=O)(=O)c1ccc2c(c1)oc(=O)n2C,-15.1% (inactive)
17,C#CCn1c(=NC(=O)c2cccs2)sc2cccc(OC)c21,-11.2% (inactive)
18,CC(=O)N1CCN(c2ccc(NCc3ccc(F)cc3)cc2)CC1,-7.68% (inactive)
19,CCn1c(SCC(=O)N2CCCC2)nc2c(c1=O)SC(C)C2 (stereo not given),-17.4% (inactive)
20,CC(C)(CC(=O)O)Cc1nc(-c2ccc(Cl)cc2)no1,2.38% (inactive)

# Experiment: S. cerevisiae growth inhibition in restrictive medium, OD615, pilot screen, restrictive growth control, yeast lifespan reduction project (AID 706;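 active = growth inhibition above a set limit, 3 SD over mean compound inhibition, in both replicates, cut at about 43% in these data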;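 also: modified DeaD lifespan yeast strain shifted to restrictive glucose medium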)
# Details: OD615, 48 h, at 10 µM, stronger effect = higher value
# How it was run: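 Material: modified S. cerevisiae; buffer or medium: CSMM-D glucose medium; doses: one concentration, 10 µM final, 0.25% DMSO; incubation: 48 h compound exposure at 30 °C; detection: optical density at 615 nm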
row,SMILES,growth inhibition
1,Cc1nnc(NC(=O)CSc2nnc(Cc3cccn3C)n2-c2cccc(C(F)(F)F)c2)s1,13.7% (inactive)
2,O=S(=O)(c1cccs1)n1nnc2ccccc21,-8.55% (inactive)
3,CC(C)N(CCCNC(=O)CC1Oc2ccccc2NC1=O)Cc1ccccc1 (stereo not given),10.3% (inactive)
4,O=C(Nc1ccccc1C(=O)NC(Cc1c[nH]c2ccccc12)C(=O)O)c1ccco1 (stereo not given),-11.3% (inactive)
5,COCCCN(C(=O)Nc1ccc(C)c(C)c1)C(C)c1ccccn1 (stereo not given),11.8% (inactive)
6,O=C(Cn1c(=O)sc2ccccc21)Nc1ccccc1C(=O)O,0.435% (inactive)
7,CCCCNc1cc(=O)n(C)c(=O)[nH]1,-4.46% (inactive)
8,C=CCc1cc(/C=N/n2cnnc2)cc(OCC)c1O,-1.86% (inactive)
9,O=C(c1cnc2n(c1=O)CCS2)N1CCN(C(c2ccccc2)c2ccc(Cl)cc2)CC1 (stereo not given),-3.16% (inactive)
10,COc1cccc(-c2nnc3n2N=C(C(C)(C)C)CS3)c1,-16.3% (inactive)
11,CC1=C(C(N)=O)C(c2ccccn2)n2nc(SCc3ccccc3Cl)nc2N1 (stereo not given),-12.1% (inactive)
12,Cc1nnc(SCC(=O)N2CCOCC2)n1C,-18% (inactive)
13,CCc1nnc(NC(=O)CCC(=O)O)s1,-5.46% (inactive)
14,O=C(Nc1cccc(F)c1)c1ccc(S(=O)(=O)N2CCOCC2)cc1,-7.46% (inactive)
15,O=C(NCc1ccc2c(c1)OCO2)C1CC(=O)N(CCc2ccccc2)C1 (stereo not given),0.755% (inactive)
16,COc1cc(OC)c(NC(=O)c2ccc(Br)o2)cc1Cl,7.46% (inactive)
17,CCOc1ccc2nc(N3CCC(C(=O)Nc4nnc(CC)s4)CC3)sc2c1,-21.7% (inactive)
18,CC(C)C(NC(=O)OCc1ccccc1)C(=O)NCC(=O)OC(C)(C)C (stereo not given) (Cbz-[ξV]-Gly-OtBu),-2.87% (inactive)
19,Cc1cc(Nc2ccc(F)cc2)n2nc(C)nc2n1,4.12% (inactive)
20,CCOc1ccc(NC(=O)CSc2nnc(Cn3c(=O)sc4ccccc43)n2C)cc1,-0.055% (inactive)

row,SMILES,growth inhibition
1,Cn1c(=O)cc(N2CCc3ccccc32)[nH]c1=O,2.4% (inactive)
2,CC1(C)CC(=O)c2sc(NC(=O)C3CC3)nc2C1,-10.6% (inactive)
3,CCN(CC)CCN1C(=O)C2C3c4ccccc4C(c4ccccc43)C2C1=O (stereo not given),-2.01% (inactive)
4,CCCN1CCN(C(=O)C2CCN(S(=O)(=O)c3ccc4c(c3)oc(=O)n4C)CC2)CC1,-13.9% (inactive)
5,C=CCn1c(SCC(=C)C)nc2c1c(=O)[nH]c(=O)n2C,-25.6% (inactive)
6,CCC(C)NC(=O)c1ccc(CS(=O)(=O)c2ccc(OC)cc2)o1 (stereo not given),-1.07% (inactive)
7,CC(=O)C(C)Oc1ccc2c3c(c(=O)oc2c1)CCCC3 (stereo not given),9.38% (inactive)
8,C=CCOC(=O)c1[nH]c2c(c1C)C(=O)CC(c1cc(OC)c(OC)c(OC)c1)C2 (stereo not given),6.24% (inactive)
9,CCOc1nonc1C(=N)/C(C(C)=O)=C(\C)O,-12.1% (inactive)
10,Cc1ccc(Nc2nc(C3CC3)cs2)cc1,-0.01% (inactive)
11,Cc1ccccc1CN1CCNC(=O)C1CC(=O)O (stereo not given),-14.1% (inactive)
12,CCN1CCN(CCNC(=O)c2ccc(CS(=O)(=O)c3c(Cl)cccc3Cl)o2)CC1,6.53% (inactive)
13,COc1ccc(C(=O)N(Cc2nc(-c3ccc(C)cc3)no2)C(C)C)cc1OC,-6.13% (inactive)
14,COc1cc2c(cc1OC)C1=C(C#N)CC/C(=N\S(=O)(=O)c3ccccc3)N1CC2,-3.91% (inactive)
15,Nc1nc2n(n1)C(c1ccco1)CC(c1ccc(F)cc1)N2 (stereo not given),11.6% (inactive)
16,C=CCN(c1ccccc1)S(=O)(=O)c1ccc2c(c1)oc(=O)n2C,-18.7% (inactive)
17,C#CCn1c(=NC(=O)c2cccs2)sc2cccc(OC)c21,-16.3% (inactive)
18,CC(=O)N1CCN(c2ccc(NCc3ccc(F)cc3)cc2)CC1,0.705% (inactive)
19,CCn1c(SCC(=O)N2CCCC2)nc2c(c1=O)SC(C)C2 (stereo not given),-27.5% (inactive)
20,CC(C)(CC(=O)O)Cc1nc(-c2ccc(Cl)cc2)no1,10.4% (inactive)
